# Screens: PubChem, several laboratories
# NF-kB neuron act: activators of NF-kB expression in neurons, primary screen, cell-based, HTS | human neuronal cells, NF-kB reporter expression; hits give high values | fold change at 12.5 µM | actives 1.6% (n = 190,000) | AID 1239, 2008; in the data active = fold change above about 3.3
# STAT1 activator: STAT1 signaling activators, primary screen, cell-based, HTS, luciferase reporter; AID 932, 2007; NIH 3T3 STAT1-luciferase reporter, IFN-gamma, luminescence; 100% = IFN-gamma alone, no compound; activation (% of control), % at 5.5 µM; actives 2.6% (n = 200,000);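 active = activation above the screen-wide mean activation plus 3 SD, cut at about 130% in these data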;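 also: raw ratio to IFN-gamma control signal so 100% means no change and 0% no light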
# STAT1 blocker: STAT1 signaling inhibitors, primary screen, cell-based, HTS, luciferase reporter; actives 0.35% (n = 200,000); NIH 3T3 STAT1-luciferase reporter, IFN-gamma, luminescence; AID 920, 2007; inhibition, % at 5.5 µM;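 active = inhibition above a set limit, the mean inhibition across all tested compounds plus 3 SD, cut at about 34% in these data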;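 also: 0% = IFN-gamma with DMSO and 100% = IFN-gamma with 300 µM nifuroxazide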
# APP 5'UTR act: activators of APP 5'UTR luciferase reporter, primary screen, SH-SY5Y cells; actives 1% (n = 190,000); SH-SY5Y APP 5'UTR luciferase reporter, luminescence; zero percent = DMSO vehicle wells; activation, % at 2 µM;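 active = activation above a set limit, based on mean plus 3 SD of controls, cut at about 140% in these data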
# STAT3 activator: IL-6 driven STAT3 reporter potentiators, primary screen, U3A cells, luciferase, luminescence, MLSCN library; IL-6 STAT3-luciferase reporter; 100% = signal with IL-6 EC80 alone; activation (% of control), % at 5.6 µM; actives 0.91% (n = 190,000); AID 871, 2007;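 active = activation above the screen-wide mean of compound activation plus 3 SD, cut at about 130% in these data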;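 also: 0% = background luminescence of wells with medium and substrate only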
#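 Test system: Human STAT1-deficient U3A cells with stable STAT3-luciferase reporter | Also added: Interleukin-6, 33 ng/mL | Timing: Compound pre-incubation 1 h before IL-6, then 6 h stimulation at 37 °C | Technique: Luciferase reporter luminescence | Read-out: Percent of IL-6-only median luminescence | Benchmarks: IL-6-only wells as 100% reference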
# STAT3 inh: IL-6 driven STAT3 reporter inhibitors, primary screen, U3A cells, luciferase, luminescence, MLSCN library. IL-6 STAT3-luciferase reporter; host cell line lacks STAT1. inhibition, % at 5.5 µM. actives 0.89% (n = 190,000);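 active = inhibition above the mean inhibition across all screened compounds plus 3 SD, cut at about 44% in these data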;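 also: 0% = DMSO only wells and 100% = 100 µM nifuroxazide control wells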
# An asterisk follows results filed as active; . = no result shown. Only some compounds are listed: those with a hit (about 4.9% of all), similar ones and a draw of the others.
SMILES,NF-kB neuron act,STAT1 activator,STAT1 blocker,APP 5'UTR act,STAT3 activator,STAT3 inh
COc1cccc(-c2cc(C(=O)Nc3ccccc3SC)no2)c1,1.3,129*,-32,50,98,12
O=C(Nc1cccnc1)c1sc2cccc(F)c2c1Cl,0.85,133*,-40,83,113,-10
CCN1CCN(c2ncnc3c2cnn3-c2ccccc2)CC1,1.8,117,-19,34,96,14
Cc1ccc(/C=N/Nc2nc(Cl)c(Cl)cc2Cl)s1,2.6,147*,-52,71,108,-5
Nc1nc(SCC(=O)Nc2cc(C(F)(F)F)ccc2N2CCOCC2)n[nH]1,1.5,99,3,-8,99,6
O=C(N/N=C\c1ccc(F)cc1)c1ccc(F)cc1,1.8,145*,-51,15,116,-5
O=C(CC1NCCc2ccccc21)Nc1ccc(Cl)cc1 (stereo not drawn),0.99,97,1,6,133*,-41
COCCNC(=O)c1cc2c(-c3ccccc3F)nn(C)c2s1,1.2,100,-2,32,91,15
NC(=O)C1(N2CCCCC2)CCN(c2nc(-c3ccc(Br)cc3)cs2)CC1,1.2,96,5,-5,87,19
COc1ccccc1C(=O)NC(=S)N1CCCc2ccccc21,0.56,109,-10,59,121,-13
Cc1cc(C)n(-c2ccc(C(=O)Nc3nnc(C)s3)cc2)n1,1.2,99,-5,8,80,24
Cc1c(C(=O)OC2CCCC2)[nH]c2c1C(=O)CC(c1ccco1)C2 (stereo not drawn),4.3*,97,0,-94,120,-25
O=C(Nc1ccccn1)c1ccc(NC(=O)c2ccco2)cc1,2.7,129*,-34,159*,97,8
C/C(=N\NC(=O)c1csc(C)c1C)c1ccco1,3.7*,117,-19,78,79,26
O=C(/C=C/c1ccc2c(c1)OCO2)Nc1nc(-c2ccc(F)cc2F)cs1,1.1,97,3,0,84,22
CCN(CC)CCCN1C(=O)CSC1c1ccc([N+](=O)[O-])cc1 (stereo not drawn),1.2,104,-6,-3,104,0
Cc1ccc2nc(CSc3nc(C)cc(C)c3C#N)[nH]c2c1,2.9,125,-28,205*,102,6
CC(C)Cc1ccc(/C=C/C(=O)N2CCOCC2)cc1,3.8*,146*,-49,101,111,-7
CC(=O)Nc1sc2c(c1C(N)=O)CCC2,0.82,94,1,-10,95,7
COc1ccccc1-c1nc(-c2ccc(Br)o2)no1,6.7*,157*,-63,218*,159*,-58
COc1cccc(NC(=O)Cn2c(CCC(=O)O)ccc2-c2ccc(C)cc2)c1,.,97,4,-3,103,3
CC(C)C(NC(=O)C1CCCCC1)C(=O)Nc1ccc2c(c1)OCCO2 (stereo not drawn),0.96,132*,-35,83,86,20
O=C(O)c1cc(N/N=C/c2ccc3c(c2)OCO3)ccc1Cl,1.1,82,19,121,122,-16
Cc1ccccc1Oc1nc2ccccn2c(=O)c1/C=C(\C#N)C(=O)Nc1c(C)n(C)n(-c2ccccc2)c1=O,4.6*,106,-7,2,105,-3
CCN(c1ccccc1)c1ncnc2c1cnn2-c1ccccc1,1.3,131*,-34,41,114,-7
SMILES,NF-kB neuron act,STAT1 activator,STAT1 blocker,APP 5'UTR act,STAT3 activator,STAT3 inh
N/C(=N\OC(=O)COc1ccc(Cl)cc1Cl)c1ccccn1,5.2*,76,25,78,77,30
Cc1ccccc1-c1nnc(SCC#N)o1,1.2,110,-12,2,99,4
COc1ccccc1-c1nc(NC(C)=O)n[nH]1,1.1,89,12,0,159*,-65
CCOC(=O)Cn1cnc2c(cnn2-c2ccc(Cl)cc2)c1=O,1.6,106,-6,-5,95,9
CCC(=O)Nc1ccc(NC(=O)c2ccccn2)cn1,0.63,130*,-30,85,90,16
Cc1ccc(-c2noc(-c3ccccc3Br)n2)cc1,5.9*,133*,-37,195*,123,-17
